Screening data (PubChem)
In the library only some 0.99% were active in any assay of this set; here they are far more common.
CaV13 ICDI inh = Disruptors of the CACNA1D IQ motif to Ca2+-dependent inactivation inhibitor domain association, primary screening, Förster resonance energy transfer in intact living …. inhibition, % at 12.3 µM. HEK cells, CFP/YFP FRET ICDI-IQ, plate reader, 10 min; percent FRET-ratio fall versus neutral wells. hit rate 0.098% among 340,000;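 active = mean replicate inhibition of at least 30% and at least 1% of replicates passing that level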;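 also: 0% = median of the neutral control wells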
CASP6 VEID inh = caspase-6 (human) enzyme inhibition; P55212; purified caspase-6, Z-VEID-R110 cleavage fluorescence; inhibition, % at 12.5 µM; hit rate 0.53% among 350,000; AID 686996;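 active = mean inhibition across replicates at least about 35%, with every replicate also reaching that limit, limit read from the data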;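 also: 0% = median of neutral control wells and 100% = no fluorescence left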
NPR2 activator = GC-B (human) receptor activation; activation, % at 10 µM; hit rate 0.11% among 370,000; P20594; HEK293-GC-B cells, CNP EC30, cGMP TR-FRET; 0% at EC30 CNP, 100% saturating CNP;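 active = activation at 10 µM reaching about 35% in either raw or pattern-adjusted values, limit read from the data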
Target sequence (P20594 whole entry, looked up): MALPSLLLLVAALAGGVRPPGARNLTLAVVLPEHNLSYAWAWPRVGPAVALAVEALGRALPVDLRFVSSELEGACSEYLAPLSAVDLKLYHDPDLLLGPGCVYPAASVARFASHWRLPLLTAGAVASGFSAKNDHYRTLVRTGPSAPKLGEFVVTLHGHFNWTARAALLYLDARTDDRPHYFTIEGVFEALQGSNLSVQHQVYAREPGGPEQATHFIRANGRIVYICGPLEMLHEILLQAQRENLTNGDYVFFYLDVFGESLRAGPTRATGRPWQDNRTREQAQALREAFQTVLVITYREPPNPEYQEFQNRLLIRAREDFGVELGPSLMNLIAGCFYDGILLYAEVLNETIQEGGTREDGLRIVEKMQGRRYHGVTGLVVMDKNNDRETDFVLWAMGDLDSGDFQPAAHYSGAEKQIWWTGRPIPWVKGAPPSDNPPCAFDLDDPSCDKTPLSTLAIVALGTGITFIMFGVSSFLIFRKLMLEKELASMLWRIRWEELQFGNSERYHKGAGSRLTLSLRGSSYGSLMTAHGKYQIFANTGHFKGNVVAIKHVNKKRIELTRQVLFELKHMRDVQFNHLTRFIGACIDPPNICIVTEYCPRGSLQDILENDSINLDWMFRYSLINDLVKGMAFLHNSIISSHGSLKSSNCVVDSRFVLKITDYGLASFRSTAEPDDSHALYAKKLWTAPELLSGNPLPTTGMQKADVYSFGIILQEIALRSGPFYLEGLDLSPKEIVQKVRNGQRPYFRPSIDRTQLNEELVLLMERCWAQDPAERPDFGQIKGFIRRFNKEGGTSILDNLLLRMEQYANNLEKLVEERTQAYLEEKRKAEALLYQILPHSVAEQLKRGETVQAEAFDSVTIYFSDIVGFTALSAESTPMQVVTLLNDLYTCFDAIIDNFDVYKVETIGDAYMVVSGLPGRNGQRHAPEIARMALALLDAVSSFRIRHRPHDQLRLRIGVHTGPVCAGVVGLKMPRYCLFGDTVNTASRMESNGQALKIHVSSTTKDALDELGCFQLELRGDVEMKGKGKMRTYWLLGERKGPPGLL
FN deposit inh = fibronectin deposition inhibition. hit rate 0.086% among 350,000. AH1F fibroblasts, Alexa488-fibronectin deposition fluorescence, overnight. AID 743247. inhibition, % at 12.6 µM;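 active = mean inhibition across replicates of 30% or more, regardless of how many single replicates reach that level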;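 also: positive control wells lacked labelled fibronectin entirely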
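Material – AH1F fibroblast monolayer, labelled fibronectin deposition · Reagent – labelled fibronectin 24 nM · Timing – 1 h adhesion, overnight exposure · Measured by – fluorescence at 485 nm excitation, 525 nm emission · Read-out – inhibition of fibronectin deposition signal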
GC-A act = GC-A (human) enzyme activation. HEK293 GC-A cells, cGMP TR-FRET, EC30 ANP; 0% at EC30 ANP, 100% saturating ANP. activation, % at 10 µM. hit rate 0.14% among 370,000. AID 1671463; in the data active = activation above about 40%
NSD2 HMT inh = blocks human histone methyltransferase NSD2; inhibition, % at 12.5 µM; O96028; hit rate 0.54% among 310,000; NSD2 peptide methylation, AlphaScreen, 120 min; AID 743445; in the data active = inhibition above about 50%
AlphaScreen art = counter-screen for NSD2 inhibitors: AlphaScreen artifacts; shares compounds with NSD2 HMT inh; AlphaScreen artifact counterscreen, preloaded methylated H4 peptide; AC35, µM (titrated, usually from 10 µM), without a hit: top-dose activity change, negative = signal loss; hit rate 9.4% among 1,500; AID 1053174; call rule not given here
Numbers without * were called inactive; nt = no result given.

SMILES | CaV13 ICDI inh | CASP6 VEID inh | NPR2 activator | FN deposit inh | GC-A act | NSD2 HMT inh | AlphaScreen art
COc1ccc(NC(=O)N(C)C[C@@H]2Oc3ccc(NC(=O)CCN4CCOCC4)cc3CC(=O)N([C@@H](C)CO)C[C@H]2C)cc1 | nt | 1 | nt | nt | nt | nt | nt
O=C(O)c1cc(N2C(=O)C=CC2=O)cc(N2C(=O)C=CC2=O)c1 | -9 | 61* | 4 | 2 | 4 | 88* | -8%
CCOc1ccc(N(CC(=O)Nc2ccccc2Cl)S(C)(=O)=O)cc1 | -6 | 2 | 1 | -3 | 3 | 0 | nt
CCOC(=O)c1sc(NC(=O)COc2ccc3c(c2)OCO3)nc1C | -7 | -5 | 2 | -1 | -1 | 114* | -2%
CCCC(=O)Nc1cc(C)cn(Cc2c(F)cccc2Cl)c1=O | -6 | 5 | 5 | -4 | 3 | 76* | -8%
Cc1ccc(Nc2nc(-c3ccc(O)c(O)c3)cs2)nc1 | -5 | 29 | -5 | -12 | 3 | 88* | -5%
O=C(C[C@H]1C[C@H]2c3cc(NC(=O)Cc4ccncc4)ccc3O[C@H]2[C@@H](CO)O1)NCc1ccc(-c2ccccc2)cc1 | nt | 2 | nt | nt | nt | nt | nt
O=C(Nc1cccc(C(F)(F)F)c1)c1cc(-c2ccco2)on1 | -2 | -1 | -5 | 6 | -2 | 92* | -2%
COc1cccc(/C=C/C(=O)OCC(=O)NCC2CCCO2)c1 (stereo unspecified) | -5 | nt | 3 | 1 | -3 | -3 | nt
CCCCn1c(NC(=O)c2ccccc2)c(C#N)c2nc3ccccc3nc21 | 2 | nt | 0 | -7 | 1 | 162* | 3%
CN(C)CCCNC(=S)N(CCCN(C)C)Cc1cc2cc3c(cc2[nH]c1=O)OCO3 | -3 | -34 | 2 | -4 | 5 | 12 | nt
O=C(Nc1ccc(Br)cc1)c1ccc(-n2cnnn2)cc1 | -3 | 3 | -1 | 3 | -6 | 105* | -4%
O=[N+]([O-])c1ccccc1-c1ccc(C(=S)N2CCCC2)o1 | -2 | 11 | 5 | 5 | 2 | 65* | -9%
CN(C)C(=O)C[C@H]1CC[C@@H]2[C@H](COC[C@@H](O)CN2CC2CCCC2)O1 | nt | 4 | nt | 0 | nt | nt | nt
COCC#Cc1ccc([C@@H]2[C@@H](CO)N3CCCCN(S(=O)(=O)c4ccccc4F)C[C@@H]23)cc1 | nt | -1 | nt | nt | nt | nt | nt
O=C(CCCCCN1C(=O)C2C3C=CC(C3)C2C1=O)Nc1ccc2ncccc2c1 (stereo unspecified) | nt | nt | -3 | nt | 3 | 95* | -1%
CCc1ccc(N2CN=c3s/c(=C\c4ccccc4)c(=O)n3C2)cc1 | -15 | -3 | -4 | 3 | 2 | 61* | 3%
COc1ccc2c3c([nH]c2c1)[C@H](CO)N(Cc1ccncc1)CC31CN(CC2CCOCC2)C1 | nt | -9 | nt | nt | nt | nt | nt
C[C@@H]1CN([C@@H](C)CO)C(=O)c2cc(C#Cc3ccncc3)cnc2O[C@@H]1CN(C)S(=O)(=O)c1ccccc1F | nt | 0 | nt | nt | nt | nt | nt
COc1cc2sc(C)nc2c2ccccc12 | -5 | 40* | 0 | 8 | 1 | 64* | -1%
O=C(CSc1nc2ccccc2o1)N/N=C/c1ccc(O)c(O)c1 | -7 | 63* | 1 | 15 | -4 | 116* | 2.2µM*
C[C@@H]1CN([C@@H](C)CO)S(=O)(=O)c2ccc(C3=CCCCC3)cc2O[C@H]1CN(C)C(=O)Cc1cccnc1 | nt | -1 | nt | nt | nt | nt | nt
CCCCc1ccc(NC(=O)CSc2nc(=O)n(CCN(CC)CC)c3c2CCCC3)cc1 | -6 | 16 | -5 | -20 | -3 | 66* | -3%
CC1OC(Nc2cccc3ccccc23)C(O)C(O)C1O (stereo unspecified) | -10 | nt | 4 | nt | -5 | 65* | -2%
C[C@H](CO)N1C[C@H](C)[C@H](CN(C)C(=O)Nc2ccc(F)cc2)Oc2ncc(C#C[C@@H](C)O)cc2C1=O | nt | -6 | nt | -13 | nt | nt | nt
SMILES | CaV13 ICDI inh | CASP6 VEID inh | NPR2 activator | FN deposit inh | GC-A act | NSD2 HMT inh | AlphaScreen art
C/C=C/c1ccc2c(c1)O[C@H](CN(C)C(C)=O)[C@@H](C)CN([C@@H](C)CO)S2(=O)=O | nt | -2 | nt | 1 | nt | nt | nt
CC1CCN(C(=O)CN(Cc2ccc(Cl)cc2)S(C)(=O)=O)CC1 | -3 | 2 | 2 | 0 | -8 | 62* | -8%
COc1ccc(NC(=O)Nc2ccc3c(c2)[C@@H]2C[C@@H](CC(=O)O)O[C@H](CO)[C@@H]2O3)cc1 | nt | 7 | nt | nt | nt | nt | nt
N#Cc1c(NC(=O)c2ccc(Br)o2)n(-c2ccccc2)c2nc3ccccc3nc12 | -1 | 46* | -3 | 5 | 3 | 177* | 1%
NS(=O)(=O)c1ccc(S(=O)(=O)N2CCN(C3CCCC3)CC2)cc1 | -7 | 2 | 2 | 10 | 1 | 118* | -1%
CC(=O)N1[C@@H]2c3ccc(-c4ccccc4F)c(=O)n3C[C@H]1[C@H](CO)[C@H]2C(=O)N1CCOCC1 | nt | -1 | nt | nt | nt | nt | nt
CCN(CC)CCOC(=O)/C=C/c1ccccc1 | -5 | 4 | 0 | 8 | -4 | 1 | nt
O=c1[nH]c(=O)n(C(c2ccccc2)c2ccccc2)cc1Br | -1 | -2 | 0 | 5 | 2 | -4 | nt
COCC(=O)N1C[C@H](C)[C@H](OC)CN(C)C(=O)c2cc(NC(=O)c3cc(C)on3)ccc2OC[C@@H]1C | nt | 0 | nt | 6 | nt | nt | nt
N#Cc1cc2ccc(N3CCOCC3)cc2cc1C#N | -6 | 64* | -5 | nt | 1 | 120* | 4%
CN(C)C(=O)c1ccc(-c2ccc(C3[C@@H]4CN(C(=O)CN5CCOCC5)C[C@H]3N4)cc2)cc1 (stereo partly specified) | nt | -2 | nt | 0 | nt | nt | nt
COc1cc(NC(=O)c2ccccc2)c(OC)cc1NC(=O)CSc1[nH]c(=O)cc(C)c1C#N | -7 | 1 | 7 | 1 | 9 | 130* | -6%
C=CCn1c(-c2ccc(OC)cc2)nc2nc3ccccc3nc21 | -5 | nt | 3 | 1 | 4 | 67* | 1%
